According to ChEMBL document CHEMBL1671636, “Role of ampD homologs in overproduction of AmpC in clinical isolates of Pseudomonas aeruginosa” (2008):
In brackets after ≈: the same amount, converted by molar mass.

Legend:
Assay type in all cases: functional
Pseudomonas aeruginosa [1] = experiment: Antimicrobial activity against Pseudomonas aeruginosa isolate TX291 obtained from patient with non-cystic fibrosis by agar dilution method
Pseudomonas aeruginosa [2] = experiment: Antimicrobial activity against Pseudomonas aeruginosa isolate TX292 obtained from patient with non-cystic fibrosis by agar dilution method
Pseudomonas aeruginosa [3] = experiment: Antimicrobial activity against Pseudomonas aeruginosa isolate 164CD obtained from patient with non-cystic fibrosis by Etest
Pseudomonas aeruginosa [4] = experiment: Antimicrobial activity against Pseudomonas aeruginosa PAO1 by agar dilution method
Pseudomonas aeruginosa [5] = experiment: Antimicrobial activity against Pseudomonas aeruginosa isolate PA22 obtained from patient with cystic fibrosis by agar dilution method
Pseudomonas aeruginosa [6] = experiment: Antimicrobial activity against Pseudomonas aeruginosa isolate PA367 obtained from patient with cystic fibrosis by agar dilution method
Pseudomonas aeruginosa [7] = experiment: Antimicrobial activity against Pseudomonas aeruginosa isolate PA24 obtained from patient with cystic fibrosis by agar dilution method
Pseudomonas aeruginosa [8] = experiment: Antimicrobial activity against Pseudomonas aeruginosa isolate PA113 obtained from patient with cystic fibrosis by agar dilution method
Pseudomonas aeruginosa [9] = experiment: Antimicrobial activity against Pseudomonas aeruginosa isolate GB57 obtained from patient with non-cystic fibrosis by Etest
Pseudomonas aeruginosa [10] = experiment: Antimicrobial activity against Pseudomonas aeruginosa isolate GB61 obtained from patient with non-cystic fibrosis by Etest
Pseudomonas aeruginosa [11] = experiment: Antimicrobial activity against Pseudomonas aeruginosa isolate GB61 obtained from patient with non-cystic fibrosis by broth microdilution method
Pseudomonas aeruginosa [12] = experiment: Antimicrobial activity against Pseudomonas aeruginosa isolate 164CD obtained from patient with non-cystic fibrosis by agar dilution method
Pseudomonas aeruginosa [13] = experiment: Antimicrobial activity against Pseudomonas aeruginosa PAO1 expressing beta-lactamase AmpD1 by disk diffusion method
In short: (§1)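 Each ampD homolog gene, from PAO1 or the clinical isolate, was tested in a plasmid model system. An AmpD-deficient E. coli strain (JRG582) carrying an inducible genetic system was complemented with the gene. Read-out was the ceftazidime inhibition zone diameter in mm; lack of complementation gives a ceftazidime-resistant phenotype.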

Pseudomonas aeruginosa [14] = experiment: Antimicrobial activity against Pseudomonas aeruginosa isolate PA22 obtained from patient with cystic fibrosis harboring beta-lactamase AmpD1 Gly148ala and Asp183Tyr mutant by disk diffusion method; in short: as §1
Pseudomonas aeruginosa [15] = experiment: Antimicrobial activity against Pseudomonas aeruginosa isolate PA367 obtained from patient with cystic fibrosis harboring beta-lactamase AmpD1 Gly148ala and Asp183Tyr mutant by disk diffusion method; in short: as §1
Pseudomonas aeruginosa [16] = experiment: Antimicrobial activity against Pseudomonas aeruginosa isolate PA24 obtained from patient with cystic fibrosis harboring beta-lactamase AmpD1 12-nt deletion at nucleotide 5064908 and deletion of codons 144-147 by disk diffusion method; in short: as §1
Pseudomonas aeruginosa [17] = experiment: Antimicrobial activity against Pseudomonas aeruginosa isolate PA113 harboring beta-lactamase AmpD1 Gly148Ala, Asp183Tyr mutant obtained from patient with cystic fibrosis by agar dilution method
Pseudomonas aeruginosa [18] = experiment: Antimicrobial activity against Pseudomonas aeruginosa isolate GB57 harboring beta-lactamase AmpD1 Val10Ile mutant obtained from patient with non-cystic fibrosis by Etest
Pseudomonas aeruginosa [19] = experiment: Antimicrobial activity against Pseudomonas aeruginosa isolate GB61 harboring beta-lactamase AmpD1 Gly148Ala mutant obtained from patient with non-cystic fibrosis by Etest
Pseudomonas aeruginosa [20] = experiment: Antimicrobial activity against Pseudomonas aeruginosa isolate TX291 harboring beta-lactamase AmpD1 11-nt deletion at nt 5064907 and frameshift mutation obtained from patient with non-cystic fibrosis by agar dilution method
Pseudomonas aeruginosa [21] = experiment: Antimicrobial activity against Pseudomonas aeruginosa isolate TX292 harboring beta-lactamase AmpD1 11-nt deletion at nt 5064907 and frameshift mutation obtained from patient with non-cystic fibrosis by agar dilution method
Pseudomonas aeruginosa [22] = experiment: Antimicrobial activity against Pseudomonas aeruginosa isolate 164CD harboring beta-lactamase AmpD1 Leu32Pro, Gly46Ser, Gly148Ala mutant obtained from patient with non-cystic fibrosis by agar dilution method
Pseudomonas aeruginosa [23] = experiment: Antimicrobial activity against Pseudomonas aeruginosa PAO1 expressing beta-lactamase AmpDh2 by disk diffusion method; in short: as §1
Pseudomonas aeruginosa [24] = experiment: Antimicrobial activity against Pseudomonas aeruginosa PAO1 expressing beta-lactamase AmpDh3 by disk diffusion method; in short: as §1
Pseudomonas aeruginosa [25] = experiment: Antimicrobial activity against Pseudomonas aeruginosa isolate PA22 obtained from patient with cystic fibrosis harboring beta-lactamase AmpDh3 Asp137Gly, Ala219Thr mutant by disk diffusion method; in short: as §1
Pseudomonas aeruginosa [26] = experiment: Antimicrobial activity against Pseudomonas aeruginosa isolate PA367 obtained from patient with cystic fibrosis harboring beta-lactamase AmpDh3 Asp137Gly, Ala219Thr mutant by disk diffusion method; in short: as §1
Pseudomonas aeruginosa [27] = experiment: Antimicrobial activity against Pseudomonas aeruginosa isolate PA24 obtained from patient with cystic fibrosis harboring beta-lactamase AmpDh3 Ala219Thr mutant by disk diffusion method; in short: as §1
Pseudomonas aeruginosa [28] = experiment: Antimicrobial activity against Pseudomonas aeruginosa isolate PA113 harboring beta-lactamase AmpDh3 Ala219Thr mutant obtained from patient with cystic fibrosis by agar dilution method
Pseudomonas aeruginosa [29] = experiment: Antimicrobial activity against Pseudomonas aeruginosa isolate TX291 harboring beta-lactamase AmpDh3 Ala208Val mutant obtained from patient with non-cystic fibrosis by agar dilution method
Pseudomonas aeruginosa [30] = experiment: Antimicrobial activity against Pseudomonas aeruginosa isolate 164CD harboring beta-lactamase AmpDh3 Ile67Thr mutant obtained from patient with non-cystic fibrosis by agar dilution method
Pseudomonas aeruginosa [31] = experiment: Antimicrobial activity against Pseudomonas aeruginosa isolate GB57 obtained from patient with non-cystic fibrosis by broth microdilution method
Pseudomonas aeruginosa [32] = experiment: Antimicrobial activity against Pseudomonas aeruginosa isolate GB61 obtained from patient with non-cystic fibrosis by Etest in presence of beta-lactamase inhibitor Tazobactam
Pseudomonas aeruginosa [33] = experiment: Antimicrobial activity against Pseudomonas aeruginosa isolate TX291 obtained from patient with non-cystic fibrosis by Etest in presence of beta-lactamase inhibitor Tazobactam
Pseudomonas aeruginosa [34] = experiment: Antimicrobial activity against Pseudomonas aeruginosa isolate TX292 obtained from patient with non-cystic fibrosis by Etest in presence of beta-lactamase inhibitor Tazobactam
Pseudomonas aeruginosa [35] = experiment: Antimicrobial activity against Pseudomonas aeruginosa isolate 164CD obtained from patient with non-cystic fibrosis by Etest in presence of beta-lactamase inhibitor Tazobactam
Pseudomonas aeruginosa [36] = experiment: Antimicrobial activity against Pseudomonas aeruginosa PAO1 by Etest
Pseudomonas aeruginosa [37] = experiment: Antimicrobial activity against Pseudomonas aeruginosa PAO1 by agar dilution method in presence of beta-lactamase inhibitor Tazobactam
Pseudomonas aeruginosa [38] = experiment: Antimicrobial activity against Pseudomonas aeruginosa isolate PA22 obtained from patient with cystic fibrosis by agar dilution method in presence of beta-lactamase inhibitor Tazobactam
Pseudomonas aeruginosa [39] = experiment: Antimicrobial activity against Pseudomonas aeruginosa isolate PA367 obtained from patient with cystic fibrosis by agar dilution method in presence of beta-lactamase inhibitor Tazobactam
Pseudomonas aeruginosa [40] = experiment: Antimicrobial activity against Pseudomonas aeruginosa isolate PA24 obtained from patient with cystic fibrosis by agar dilution method in presence of beta-lactamase inhibitor Tazobactam
Pseudomonas aeruginosa [41] = experiment: Antimicrobial activity against Pseudomonas aeruginosa isolate PA113 obtained from patient with cystic fibrosis by agar dilution method in presence of beta-lactamase inhibitor Tazobactam
Pseudomonas aeruginosa [42] = experiment: Antimicrobial activity against Pseudomonas aeruginosa isolate GB57 obtained from patient with non-cystic fibrosis by Etest in presence of beta-lactamase inhibitor Tazobactam

SMILES | MIC (Pseudomonas aeruginosa [1]) [µg/mL] | MIC (Pseudomonas aeruginosa [2]) [µg/mL] | MIC (Pseudomonas aeruginosa [3]) [µg/mL] | MIC (Pseudomonas aeruginosa [4]) [µg/mL] | MIC (Pseudomonas aeruginosa [5]) [µg/mL] | MIC (Pseudomonas aeruginosa [6]) [µg/mL] | MIC (Pseudomonas aeruginosa [7]) [µg/mL] | MIC (Pseudomonas aeruginosa [8]) [µg/mL] | MIC (Pseudomonas aeruginosa [9]) [µg/mL] | MIC (Pseudomonas aeruginosa [10]) [µg/mL] | MIC (Pseudomonas aeruginosa [12]) [µg/mL] | further results
C[C@H]1[C@H](NC(=O)/C(=N\OC(C)(C)C(=O)O)c2csc(N)n2)C(=O)N1S(=O)(=O)O [AZTREONAM] | 64 (≈ 147 µM) | 64 (≈ 147 µM) | > 256 | 4 (≈ 9.19 µM) | 4 (≈ 9.19 µM) | 4 (≈ 9.19 µM) | 128 (≈ 294 µM) | 16 (≈ 36.7 µM) | > 256 | 48 (≈ 110 µM) |  | 
CO/N=C(\C(=O)N[C@@H]1C(=O)N2C(C(=O)[O-])=C(C[N+]3(C)CCCC3)CS[C@H]12)c1csc(N)n1 [CEFEPIME] | 32 (≈ 66.6 µM) | 32 (≈ 66.6 µM) | > 256 | 1 (≈ 2.08 µM) | 16 (≈ 33.3 µM) | 16 (≈ 33.3 µM) | 64 (≈ 133 µM) | 16 (≈ 33.3 µM) | > 256 | 32 (≈ 66.6 µM) |  | 
CC(C)(O/N=C(\C(=O)N[C@@H]1C(=O)N2C(C(=O)[O-])=C(C[n+]3ccccc3)CS[C@H]12)c1csc(N)n1)C(=O)O [CEFTAZIDIME] | 32 (≈ 58.5 µM) | 32 (≈ 58.5 µM) |  | 1 (≈ 1.83 µM) | 16 (≈ 29.3 µM) | 32 (≈ 58.5 µM) | 128 (≈ 234 µM) | 32 (≈ 58.5 µM) |  |  | 128 (≈ 234 µM) | MIC (Pseudomonas aeruginosa [11]): 128 µg/mL (≈ 234 µM); diameter of the inhibition zone (DIZ) (Pseudomonas aeruginosa [13]): 17 mm; diameter of the inhibition zone (DIZ) (Pseudomonas aeruginosa [14]): 8 mm; diameter of the inhibition zone (DIZ) (Pseudomonas aeruginosa [15]): 8 mm; diameter of the inhibition zone (DIZ) (Pseudomonas aeruginosa [16]): 6 mm; diameter of the inhibition zone (DIZ) (Pseudomonas aeruginosa [17]): 8 mm; diameter of the inhibition zone (DIZ) (Pseudomonas aeruginosa [18]): 10 mm; diameter of the inhibition zone (DIZ) (Pseudomonas aeruginosa [19]): 12 mm; diameter of the inhibition zone (DIZ) (Pseudomonas aeruginosa [20]): 11 mm; diameter of the inhibition zone (DIZ) (Pseudomonas aeruginosa [21]): 11 mm; diameter of the inhibition zone (DIZ) (Pseudomonas aeruginosa [22]): 8 mm; diameter of the inhibition zone (DIZ) (Pseudomonas aeruginosa [23]): 6 mm; diameter of the inhibition zone (DIZ) (Pseudomonas aeruginosa [24]): 18 mm; diameter of the inhibition zone (DIZ) (Pseudomonas aeruginosa [25]): 10 mm; diameter of the inhibition zone (DIZ) (Pseudomonas aeruginosa [26]): 10 mm; diameter of the inhibition zone (DIZ) (Pseudomonas aeruginosa [27]): 9 mm; diameter of the inhibition zone (DIZ) (Pseudomonas aeruginosa [28]): 9 mm; diameter of the inhibition zone (DIZ) (Pseudomonas aeruginosa [29]): 8 mm; diameter of the inhibition zone (DIZ) (Pseudomonas aeruginosa [30]): 10 mm; MIC (Pseudomonas aeruginosa [31]): > 128 µg/mL
CCN1CCN(C(=O)N[C@@H](C(=O)N[C@@H]2C(=O)N3[C@@H]2SC(C)(C)[C@@H]3C(=O)O)c2ccccc2)C(=O)C1=O [PIPERACILLIN] | 256 (≈ 495 µM) | 256 (≈ 495 µM) |  |  | 128 (≈ 247 µM) | 64 (≈ 124 µM) | 256 (≈ 495 µM) | 128 (≈ 247 µM) | > 256 | > 256 | > 1020 | MIC (Pseudomonas aeruginosa [32]): > 256 µg/mL; MIC (Pseudomonas aeruginosa [33]): > 256 µg/mL; MIC (Pseudomonas aeruginosa [34]): > 256 µg/mL; MIC (Pseudomonas aeruginosa [35]): > 256 µg/mL; MIC (Pseudomonas aeruginosa [36]): 4 µg/mL (≈ 7.73 µM); MIC (Pseudomonas aeruginosa [37]): 4 µg/mL; MIC (Pseudomonas aeruginosa [38]): 64 µg/mL; MIC (Pseudomonas aeruginosa [39]): 64 µg/mL; MIC (Pseudomonas aeruginosa [40]): 128 µg/mL; MIC (Pseudomonas aeruginosa [41]): 64 µg/mL; MIC (Pseudomonas aeruginosa [42]): > 256 µg/mL
